This is an account of results in the RNAGym collection of RNA variant scans (doi:10.1126/science.aae0568).

The chains are these.
B1: tRNA (parent)
chain: GUUCCGUUGGCGUAAUGGUAACGCGUCUCCCUCCUAAGGAGAAGACUGCGGGUUCGAGUCCCGUACGGAACG

Fewer inactive variants are shown than the library holds.

Variants of B1 are the subject of this data set. Kind of data set: yeast fitness relative to wild type (ratio to wild type); higher = fitter; tRNA-Arg(CCU), competitive growth, 37 C, YPD. The gist of the method:
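Gene amplicons from the start population and from each of six end populations were read by 100-nucleotide paired-end sequencing. Those end populations came from pooled Saccharomyces cerevisiae strains carrying tRNA-Arg(CCU) gene variants at the native locus, competed in YPD at 37°C for 24 hours. Fitness relative to wild type was worked out from changes in genotype frequencies. Genotypes needed ≥ 100 starting reads, and estimates < 0.5 were set to 0.5.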
For the variant U2C A21G A65U, the yeast fitness was 0.665.
With U2G C22U C24G G51C C60U G67A, the yeast fitness was at most 0.5.
In the case of C22G A42C C60G, the yeast fitness was at most 0.5.
Turning to G25A C66A, the yeast fitness came out at 0.631.
Under A14C A43G G68C stands 0.65; under G44C C46A, 1.01; under C4A U16G G52C U64A, at most 0.5.
As to G6A A20G C29A A70U, the yeast fitness was at most 0.5.
Under U26A A57U stands 0.802; under U8C G18U A21C G63A, at most 0.5.
Consider C5A A37G G51C C61G, for which the yeast fitness is at most 0.5.
Under C11A C29U C31G G58C stands at most 0.5; under G10C C22A C33A, 0.538; under U8G G17A A20C C22G C29G C34G C60U C62U A69G, at most 0.5.
Under U26C G48A C55U stands 0.561; under C5U C29A U35G C46U U54G, at most 0.5; under C22U C46G C49A U54C G56A C60A A70C, at most 0.5.
Under G23A C30A A37G stands at most 0.5; under G18A G44A C62U, at most 0.5.
On to C27U A45U C66U, for which the yeast fitness was determined as 0.7.
In the case of U16C C27U A42G G67A, the yeast fitness is at most 0.5.
On to A21C G23A A37C U54C, for which the yeast fitness was at most 0.5.
Under C24U C30U G58C A70G stands at most 0.5; under A43U C62A, 0.702; under U28C A37C A40U A65U, at most 0.5.
The value for G6A C11G C24U was at most 0.5; that for C5G C11A A15G G18A C30G U54C was at most 0.5; that for C5G A15C C29A C61G was at most 0.5.
Under A43G C66A stands 0.791.
C5G C11G G44A G50C U54C C61U A69U A70C: the yeast fitness is at most 0.5.
The value for C11U G18A C31U A40U U47G was at most 0.5; that for A14U A40C A57C was at most 0.5; that for C55A A65C G68A was at most 0.5.
Under G9C C24G G39C C55U A65C stands at most 0.5.
With G6C U16G U35A G51C, the yeast fitness is at most 0.5.
The value for G9A C31A G50C was 0.604; that for C11U C24G U47A was 0.565.
The value for C11G G12C U16G A21G C33G was at most 0.5; that for C4A G44C A57C was at most 0.5.
The value for U28G A37G was 0.586; that for U7A A14G A15C A36G A40U C46A G52C A70U was 0.649.
U26C A65G: the yeast fitness is 0.932.
Take A20C U28C A36C: the yeast fitness is at most 0.5.
The value for G17A C34A C55G was at most 0.5; that for A15G G38C U64A G68A A69C was at most 0.5; that for G25C G63A A65C was 0.6.
The value for G10A U16A C31A A42G A43G G68C was at most 0.5.
C24A C30U C34A A45G A57U C62U: the yeast fitness is at most 0.5.
For the variant A40G G52A A65U, the yeast fitness is at most 0.5.
Turning to C4G C30U G41A, the yeast fitness came out at 0.532.
A42G G67A: the yeast fitness came to 0.747.
Under U7A G10C U26C C27G U32A stands at most 0.5; under C5U U26C G50C G51C G56C G67A, at most 0.5.
Take G10C C29G G39A U64A: the yeast fitness was at most 0.5.
Under G18C G52A C62G stands 0.55.
For U13C C61A G67A, the yeast fitness is at most 0.5.
U16G C31A: the yeast fitness is 0.985.
Under U7C C31U U47C stands at most 0.5; under G18A C29G A37G C60A C62G, 0.728.
For the variant U26C G50A U59A G67C, the yeast fitness was at most 0.5.
With U7A C46G A69C, the yeast fitness turned out to be 0.607.
For C4U G6A A20C C60G A65U A69G, the yeast fitness was at most 0.5.
As for C5G G25A U47C, the yeast fitness stood at 0.781.
The value for A21G C33U C60U was 0.603; that for A37U G44A A70G was at most 0.5; that for C4G A42U G68C was at most 0.5.
As to U2G A40C G41C A42U, the yeast fitness is at most 0.5.
For the variant G25A U26C C29G C61A, the yeast fitness is at most 0.5.
Take C4A C27U: the yeast fitness was determined as 0.901.
Under A37U U47C U53G A69U stands at most 0.5; under G12A A42G, 0.837; under C4A C24A A42G U59A, at most 0.5.
Under C11U C27U U35C stands 0.635; under A20G G41A C61U, 0.644.
For the variant U16A C46U G68C, the yeast fitness stood at 0.651.
Turning to A15G A36U C61U, the yeast fitness is at most 0.5.
On to C5A C22G U47C, for which the yeast fitness was at most 0.5.
Regarding A21U U54A A70G, the yeast fitness is 0.565.
On to C30G C61A, for which the yeast fitness is at most 0.5.
Under C29G C61G stands 0.54; under C55G A57U A65C, at most 0.5; under U7A, 0.826.
The value for G9C A21U was 0.509; that for G12C C62U was 0.776; that for A21G C22U A43C was 0.57.
The value for C5U A20U U26A G52A was at most 0.5.
On to G25A G41C, for which the yeast fitness came out at 0.974.
Consider A15G A37C G56C A65C, for which the yeast fitness was at most 0.5.
As for C30G G58A, the yeast fitness is 0.678.
G56A A57U A70U: the yeast fitness is at most 0.5.
As for C46G, the yeast fitness is 0.99.
Under C24G U26C A37G U54G C61G stands 0.51; under C34A A37G G41A, at most 0.5.
The value for C11G C27G C29G C34U was 0.599.
Under C11G C27U A37U G44A C62A stands 0.511; under U2A G12U G23A A36G G39A, 0.584; under C31A C62G G68C, at most 0.5.
Regarding U26C U28C A36C, the yeast fitness is at most 0.5.
Under A15C A21U A36C C49U A69U stands at most 0.5.
The value for G17A G18C G39C A69U was at most 0.5.
For the variant C4U A37C C49U C60G, the yeast fitness was at most 0.5.
The value for G6A G17C G51A was at most 0.5; that for G6A C46G G51A G52C C62G C66U was at most 0.5.
Under C29U C30U U32C C55G G58A U64A stands at most 0.5.
With C4A G17C G23C A45C A70G, the yeast fitness is at most 0.5.
Under U16G C46G stands 1.06.
The value for U3C C29G was 0.679; that for A14C A21C C29G was at most 0.5; that for U28A G38A was 0.772.
Under G25A C49U A65G A70C stands at most 0.5; under A15U A36G C55G G56A, 0.535.
Consider U8C G12A G25A, for which the yeast fitness was determined as 0.734.
On to C5A G58C, for which the yeast fitness was found to be 0.867.
In the case of G10C A15C A43C, the yeast fitness is at most 0.5.
Regarding G38C G67U A70U, the yeast fitness was at most 0.5.
Regarding A40C G58C, the yeast fitness was determined as 0.922.
The value for A15C C31U was 0.742; that for C5U C27U A37C C60A C66U was at most 0.5; that for C27G A43U C55G was at most 0.5.
For U8C G25C C31U, the yeast fitness is 0.696.
Under G9A U16C A69C stands 0.763; under C60U A69U, 0.771; under C29U A36C G48A G50C, at most 0.5.
Consider G6A U16A A43C G67C, for which the yeast fitness was at most 0.5.
Under C24A C30U A57U C62A stands at most 0.5.
The value for C5U C11U A21G C24G A42U A43C U53G A57C was at most 0.5; that for A14U A40U A42U G51A was 0.62.
The value for U26A C62U G67A was 0.648.
Take G17C G51A U59A C66A: the yeast fitness was at most 0.5.
As for C27U C31A A69C, the yeast fitness came out at 0.598.
Under C30U C31G U35A stands 0.62.
As for C5U U54A A69U, the yeast fitness was at most 0.5.
Under U26C C31G A43C stands 0.78; under G10C U26A C31U, 0.578.
Regarding A21G C22A G56A, the yeast fitness came out at 0.763.
Under C11G C66U A69C stands at most 0.5; under U13A U35A A40U G41A A42C, at most 0.5; under U16G A57G, 0.805.
The value for A14G C22A C27A C29U A42C was at most 0.5; that for C4A G6A U53A A65U was at most 0.5.
The value for C11G G12C A21G U35A G51A was 0.732.
As for U7G A14G U64A, the yeast fitness came to 0.527.
For the variant C11U G18C G39C, the yeast fitness was at most 0.5.
Under C24A U32G A36U A57C stands at most 0.5; under C49U A65U A70U, 0.657; under A40U A43G, 0.788.
Take U7A A43U G52C: the yeast fitness is at most 0.5.
For C11G A20C C24U A36C C66U G67A, the yeast fitness was at most 0.5.
The value for A15U A70C was 0.867; that for U8C U19C A57U was at most 0.5; that for A36C A42U A43G G63C A69U was at most 0.5.
Under A14C A15C C27U C29A C34G G39A G50C stands at most 0.5; under C30A G44C U59A A69U, 0.65.
As for G25A C30A G38A A43G C46U A57U, the yeast fitness was found to be 0.614.
The value for C24A A43G U54C was 0.606; that for G6A U26A G48C was 0.557.
Take C24A U32C C55A C60U: the yeast fitness amounted to 0.698.
Under G10U U16A G25A C49U G50C stands at most 0.5.
Under U32A A40G G50A C61G stands 0.787; under U16A C29U A37G, at most 0.5.
The value for A37C C66U was 0.75; that for C11G G23C A37G C49U C61U was at most 0.5; that for C5A A40G A65G was 0.605.
As for A57C G63A, the yeast fitness amounted to 0.558.
For the variant A40G A43G G44C C66U, the yeast fitness is at most 0.5.
The value for U8A A21U C55A was at most 0.5.
For U3C C27G C33U A43U, the yeast fitness was at most 0.5.
